These results are taken from PubChem BioAssay AID624075 (Broad Institute, 2012).

Active and inactive are the calls of the source.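 Rule for the calls: active = fitted curve reaches -35% activity change at a concentration no higher than twice the top valid tested dose; inactive = the rest, including activity in the opposite direction.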

The first assay deals with P. aeruginosa PAK growth with EDDHA, OD600, 28 h. The assay can be described thus: P. aeruginosa PAK growth delay under chelation, dose response, whole organism, PAK strain, OD600, EDDHA, dry powder, set 4 (AID 624075).
Details: not given
In outline:
(§1)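 Material: Wild-type Pseudomonas aeruginosa PAK bacterial culture | Also added: EDDHA, 2 µM | Doses: Concentration series from 100 µM down to 15 nM final | Buffer or medium: Succinate M9 medium, pH 7.0 | Signal: Absorbance at 600 nm as growth measure | Timing: 28 h growth at 30 °C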
For the molecule `N#CC(c1ccc(F)cc1)c1cccc(C(F)(F)F)n1` (stereo not drawn), the AC35 was 88.7 µM. As for `N#CC(c1ccc(Cl)cc1)c1cccc(C(F)(F)F)n1` (stereo not drawn), the AC35 was 71.1 µM.

Test system in the next assay: not listed separately
The description is as above. The settings on record: P. aeruginosa PAK growth with EDDHA, OD600, 28 h; at 100 µM (top of the series). In outline:
as §1
As to `COCCNC(C#N)c1ccc(Cl)cc1` (stereo not drawn), the activity change, negative = growth inhibition was -2.09% (inactive). As for `CCCCC(c1ccc(Cl)cc1)c1nn[nH]n1` (stereo not drawn), the activity change, negative = growth inhibition was -6.42% (inactive). As to `CCCCC(C#N)c1ccc(F)cn1` (stereo not drawn), the activity change, negative = growth inhibition is -7.64% (inactive). Regarding `N#CC(c1ccc(Cl)cc1)c1ccc(Cl)cn1` (stereo not drawn), the activity change, negative = growth inhibition was -13.9% (inactive). The same measure, in the same setting: the value for `COCCC(C#N)c1ccc(F)cc1` (stereo not drawn) was -1.57% (inactive); that for `N#CC(c1ccc(Cl)cc1)c1ncccc1Cl` (stereo not drawn) was -18.1% (inactive).
